Compound activity from PubChem BioAssay.
The list is not random: actives were taken first. Their share in the collection is about 2.9%.
PAX8 inh HTS = inhibitors of PAX8 transcriptional activity in RMG-I cells. RMG-I TPO-luciferase reporter, SteadyGlo, 24 h. inhibition, % at 12.6 µM. hit rate 1.2% among 360,000;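 active means mean replicate inhibition at least 60% with every replicate also reaching 60%; inconclusive means only one of the two criteria is met; inactive means mean below 60% and not all replicates reaching 60%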;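 further: luciferase light reporting Pax8 driven TPO promoter activity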
Cneo AK release = Cryptococcus neoformans lysis via adenylate kinase release; AID 651654; C. neoformans lysis, adenylate kinase release luminescence, 4 h; normalised: neutral wells 0, clomiphene wells 100; hit rate 0.2% among 360,000; lysis activity, % at 15 µM;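 active means mean lysis activity across replicates of at least 80%, whatever share of replicates individually reach that level; inactive means mean lysis activity below 80%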
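Material: C. neoformans cells | Amount: Yeast cell density of 5 × 10^6 cells/mL | Medium: Fresh YPD growth medium | Dosing: Single dose | Times: Static 4 h at 37 °C with compound, 1 h detection | Detection: AK luminescence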
GSIS activator = GLuc luminescence reporter in INS-1E cells, primary screen for activators of glucose-dependent secretion of insulin. hit rate 0.61% among 370,000. INS-1E GLuc reporter insulin secretion, 2-3 h. activation, % at 16.6 µM;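 active means lowest replicate activation of at least 40%, so every replicate reaches that level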
HIV Env fusion = inhibitors of HIV Env-mediated cell fusion | HeLa-JRFL Env/CEM21 cell fusion, luciferase | inhibition, % at 12.3 µM | hit rate 1.1% among 360,000 | AID 651610;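 active means mean replicate inhibition score of at least 50 and every replicate individually at or above 50; inconclusive means only one of the two criteria met; inactive means mean below 50 and not all replicates reaching 50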
dFosB activator = mouse delta FosB homodimer activation; hit rate 0.99% among 340,000; AID 493131; purified delta FosB, TAMRA-CDK5 oligo fluorescence polarization; percent of positive-control signal above neutral wells; activation, % at 25 µM; P13346;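 active means mean activation above about 17%, with every replicate also reaching it, limit read from the data, passing the limit was not always enough; inconclusive means only one of the two conditions met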
Target sequence (P13346 whole entry, looked up): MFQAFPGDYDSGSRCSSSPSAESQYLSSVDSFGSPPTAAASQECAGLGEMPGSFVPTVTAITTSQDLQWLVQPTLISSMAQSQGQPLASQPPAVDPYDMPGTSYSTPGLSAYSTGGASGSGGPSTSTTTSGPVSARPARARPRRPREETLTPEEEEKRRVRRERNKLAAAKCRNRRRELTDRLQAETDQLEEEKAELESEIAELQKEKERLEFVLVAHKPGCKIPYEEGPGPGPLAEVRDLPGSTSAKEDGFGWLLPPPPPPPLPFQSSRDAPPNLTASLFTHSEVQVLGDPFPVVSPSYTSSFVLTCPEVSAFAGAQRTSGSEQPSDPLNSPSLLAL
CDK5 p35 inh = blocks human CDK5/p35 kinase activity; Recombinant CDK5/p35, ADP-Glo luminescence, 60 min; Q00535+Q15078; hit rate 0.01% among 330,000; inhibition, % at 10 µM;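 active means highest replicate inhibition of at least 50% and at least 75% of replicates reaching 50%; inconclusive means only one of the two criteria met; inactive means both criteria failed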
Numbers stand for hits; . = inactive; ? = inconclusive; / = no result shown; [ ] = another dose, or the depositor's remark.

SMILES	PAX8 inh HTS	Cneo AK release	GSIS activator	HIV Env fusion	dFosB activator	CDK5 p35 inh
Cc1ccc(N(C(=O)c2cc3ccccc3oc2=O)C2C=CS(=O)(=O)C2)cc1 (stereo not given)	77	/	.	/	.	.
COc1cc(C2C3=C(Nc4ncnn42)c2ccccc2CC3)cc(OC)c1OC (stereo not given)	95.2	.	/	.	.	.
Cc1ccc(Cl)cc1N1CCN(C(=O)c2noc(C(C)C)c2[N+](=O)[O-])CC1	119	.	.	.	.	/
Cc1ccc(C(=O)c2c3ccccc3[n+]([O-])n2CCO)cc1	.	.	48	.	.	.
COc1cc(OC)cc(-c2sc3ccc(OC)cc3c2C#CC2(N)CCCCC2)c1	.	.	.	.	.	.
O=C(C[C@H]1C[C@H]2c3cc(NC(=O)NC4CCCC4)ccc3O[C@H]2[C@@H](CO)O1)NCc1ccccc1F	/	/	.	/	/	/
C[C@@H]1CN([C@H](C)CO)C(=O)c2cc(NC(=O)CCCCCC(=O)Nc3ccccc3N)ccc2O[C@@H]1CN(C)Cc1ccc(C(F)(F)F)cc1	95	/	.	/	/	/
COc1cc(/C=C2\SC(N)=NC2=O)cc(OC)c1	.	.	.	59	.	.
O=C1CCCc2c1[nH]c1ccc(Cl)cc21	/	.	/	83	.	.
COc1ccc(S(=O)(=O)Nc2ccc3c(c2)CC(=O)N([C@@H](C)CO)C[C@@H](C)[C@H](CN(C)Cc2ccc(C(F)(F)F)cc2)O3)cc1	111	.	.	73[16.7 µM]	/	/
CCn1c(Sc2ccc([N+](=O)[O-])cn2)nnc1-c1ccco1	71.3	/	.	.	.	.
CC(=O)Nc1ccc(-c2cc(-c3ccccc3)nc(-c3ccccc3)n2)cc1	.	/	.	.	.	.
Cc1cc(C(C)(C)C)cc(C)c1Cn1c2[n+](c3ccc(C(F)(F)F)cc31)CCCCC2	90	/	.	.	.	.
O=C(N/N=C/c1ccc(O)cc1O)c1ccc(CN2C(=O)c3cccc4cccc2c34)cc1	67	/	.	.	.	.
C[C@@H]1CN([C@@H](C)CO)C(=O)Cc2cc(NC(=O)CCN3CCOCC3)ccc2O[C@H]1CN(C)Cc1ccc(Oc2ccccc2)cc1	/	.	.	.	/	/
Cc1cc(C)cc(NC(=O)[C@H](Cc2c[nH]c3ccccc23)NC(=O)[C@@H]2Cc3ccccc3CN2)c1	/	.	/	/	.	.
COCC#Cc1ccc2c(c1)O[C@@H](CN(C)Cc1ccccn1)[C@@H](C)CN([C@H](C)CO)S2(=O)=O	.	.	.	/	/	/
COCC(=O)Nc1ccc2c(c1)C(=O)N(C)C[C@@H](OC)[C@H](C)CN(C(=O)Cc1ccccn1)[C@@H](C)CO2	.	.	.	/	/	/
O=C(COc1ccc(-c2nnco2)cc1)Nc1ccc(C(F)(F)F)cc1	.	/	.	55	.	.
C[C@@H]1CN([C@H](C)CO)C(=O)c2c(c3ccccc3n2C)-c2ccccc2CO[C@@H]1CN(C)C(=O)Cc1ccccc1	.	.	.	.	/	/
Cc1ccc(C)c(OCC(=O)N/N=C/c2c(C)nn(-c3ccccc3)c2Cl)c1C	.	/	297	.	?	.
O=c1cc(-c2ccccc2Cl)oc2cc(O)cc(O)c12	.	.	.	.	.	.
Cc1c(Nc2cc(Cl)c3nonc3c2[N+](=O)[O-])c(=O)n(-c2ccccc2)n1C	107	/	.	.	.	.
COc1ccc(-c2ccc3c(c2)[C@H]2[C@H](CCN2C(=O)Cc2cccnc2)[C@H](CO)N3C)cc1	86	.	/	/	/	/
CCNc1cc2n(c(=O)n1)CCc1cc(OC)c(OC)cc1-2	/	.	.	.	.	.
SMILES	PAX8 inh HTS	Cneo AK release	GSIS activator	HIV Env fusion	dFosB activator	CDK5 p35 inh
O=C(Nc1cc2c3c(c1)CC(=O)N3CCC2)c1ccc(Cl)cc1	.	.	.	85	.	.
CCN1[C@@H]2c3ccc(-c4ccncc4)c(=O)n3C[C@@H]2[C@@H](CO)[C@@H]1C(=O)Nc1ccccc1	.	.	.	/	/	/
N#Cc1ccc(-c2ccc(C3[C@@H]4CN(C(=O)C5CC5)C[C@H]3N4)cc2)cc1 (stereo not given in full)	98.4	/	.	/	/	/
Cc1cc([N+](=O)[O-])nn1Cc1ccc(C(=O)N/N=C/c2ccc(O)cc2O)cc1	63	.	.	.	.	.
Cc1nnc(NC(=O)CC(NC(=O)C(F)(F)F)c2ccccc2)s1 (stereo not given)	.	/	.	.	.	.
CCOc1ccccc1C(=O)OCC(=O)NCc1ccc2c(c1)OCO2	.	.	47	.	.	.
Cc1ccc(CNC(=O)Cn2c(=O)c3sccc3n(Cc3ccc([N+](=O)[O-])cc3)c2=O)cc1	.	/	42	.	.	.
c1ccc2c(c1)[nH]c1c(N3CCC4(CC3)OCCO4)ncnc12	/	.	/	/	.	.
COc1ccc(C(=O)NNC(=S)NC(=O)c2cc(-c3ccccc3)nc3ccccc23)cc1	.	.	/	.	.	.
O=C(CSc1ccc(-c2ccco2)nn1)NCc1ccccc1	63.3	.	.	/	.	.
CS(=O)(=O)Nc1ccc2c(c1)[C@@H]1C[C@H](CC(=O)NCCN3CCCCC3)O[C@H](CO)[C@@H]1O2	.	.	.	.	/	/
Cc1csc(N(C)C(=O)CSc2nnc(COc3cccc4ccccc34)o2)n1	/	.	/	104.6	.	.
C[C@@H]1CN([C@@H](C)CO)C(=O)c2cccc(N(C)C)c2O[C@H]1CN(C)C(=O)Nc1ccc(C(F)(F)F)cc1	.	99	.	.	/	/
COc1ccc(C(=O)c2cc([N+](=O)[O-])ccc2N2CCOCC2)cc1	105	/	.	.	.	.
C[C@H]1CN([C@@H](C)CO)C(=O)c2cc(N(C)C)ccc2O[C@@H]1CN(C)C(=O)Nc1ccc(C(F)(F)F)cc1	.	.	.	/	/	/
CC(C)C(=O)NC(c1cccc([N+](=O)[O-])c1)c1ccc2cccnc2c1O (stereo not given)	78	.	.	.	.	.
CC(C)C(=O)NC(c1cccc([N+](=O)[O-])c1)c1c(O)ccc2ccccc12 (stereo not given)	.	/	.	.	.	.
Cc1ccc2nc3sc(C(=O)N4CCOCC4)c(N)c3cc2c1	82.0	.	/	73.8	.	.
CC1=C(C(=O)N2CCC=CC2=O)Cc2ccccc21	95	.	/	.	/	/
CCC(=O)OCC(=O)N=c1sccn1Cc1ccccc1Cl	.	.	.	.	.	.
COc1ccc2ccc(=O)oc2c1CC=C(C)C	/	.	62	/	.	.
Cc1ccc2nc(-c3ccc(NC(=O)CCN4C(=O)c5ccccc5C4=O)cc3)sc2c1	.	.	/	.	.	.
Cc1ccc2nc(NC(=O)c3ccccn3)sc2c1	72	.	.	.	.	.
C[C@H]1CN([C@@H](C)CO)S(=O)(=O)c2ccc(-c3ccc(F)cc3)cc2O[C@@H]1CN(C)C(=O)C1CCC1	/	/	.	.	/	/
O=C(c1cccnc1)N1CC2(C1)[C@H](c1ccccc1)[C@H](CO)N2C(=O)c1cccnc1	/	/	.	/	/	/
O=C(CNc1cccc(S(=O)(=O)N2CCCCC2)c1)Nc1cccc(F)c1	.	.	.	.	.	.
